Source: PubChem
Sampled rows, rich in hits. Any-hit rate of the full collection: about 1.8%.
HKDC1 inh: HKDC1 (human) hexokinase inhibition. Q2TB90. recombinant HKDC1, G6PDH/diaphorase resazurin coupled fluorescence. inhibition, % at 20 µM. 0.16% of 340,000 active. AID 493160;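 active means inhibition above about 35% when tested at 20 µM, limit read from the data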;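 further: plate controls were DMSO wells with enzyme for no effect and DMSO wells lacking enzyme for full effect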
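Test system: Recombinant HKDC1 (HK5) hexokinase enzyme, produced in-house | Input: HKDC1 at 5 µg/mL | Buffer or medium: Tris pH 8.0 buffer with MgCl2, Tween-20, BSA, BME | Schedule: 90 min reaction incubation at room temperature, dark | Technique: Resazurin-to-resorufin fluorescence via G6PDH and diaphorase coupling, 525/613 nm | Controls: DMSO wells with and without enzyme mix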
SUMO1-SIM PPI: SUMO1-SIM interaction modulation | 0.33% of 360,000 active | inhibition, % at 20 µM | SUMO1 binding to a labelled peptide, TR-FRET, 1 h | P63165; in the data active means inhibition above about 37%
Target sequence (P63165 whole entry, looked up): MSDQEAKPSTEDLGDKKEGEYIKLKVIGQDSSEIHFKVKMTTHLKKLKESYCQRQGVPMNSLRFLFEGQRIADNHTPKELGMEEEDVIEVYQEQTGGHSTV
DNMT1 block: DNMT1 (human) enzyme inhibition; 0.83% of 360,000 active; inhibition (reported as % activation of signal), % at 10 µM; DNMT1 molecular beacon, Hinp1I cleavage, fluorescence; in the data active means inhibition above about 50%
LMPTP inh: blocks human LMPTP phosphatase | recombinant LMPTP-A, OMFP fluorogenic substrate, fluorescence intensity | inhibition, % at 20 µM | 0.22% of 360,000 active | AID 651560;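 active means compounds that cut the enzyme signal by at least half of the control window in the single-dose screen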;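 further: plate controls were DMSO wells with enzyme plus substrate for no effect and substrate without enzyme for full effect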
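Assay system: LMPTP-A phosphatase enzyme | Input: 0.625 nM enzyme | Also added: Fluorogenic phosphatase substrate OMFP at 400 µM final | Compound dosing: One test concentration per compound, 20 µM, with 3% DMSO overall | Schedule: 50 min enzyme reaction at room temperature, protected from light | Signal: Fluorescence intensity | Benchmarks: no-enzyme and uninhibited controls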
STEP inh: STEP (human) phosphatase inhibition; recombinant STEP, OMFP fluorogenic substrate, fluorescence; inhibition, % at 20 µM; 0.25% of 360,000 active; AID 588621;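 active means inhibition at 20 µM, scaled per plate between control wells, above about 37%, limit read from the data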;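 further: 0% = DMSO with enzyme and substrate and 100% = substrate only without enzyme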
Target sequence (P54829 whole entry, looked up): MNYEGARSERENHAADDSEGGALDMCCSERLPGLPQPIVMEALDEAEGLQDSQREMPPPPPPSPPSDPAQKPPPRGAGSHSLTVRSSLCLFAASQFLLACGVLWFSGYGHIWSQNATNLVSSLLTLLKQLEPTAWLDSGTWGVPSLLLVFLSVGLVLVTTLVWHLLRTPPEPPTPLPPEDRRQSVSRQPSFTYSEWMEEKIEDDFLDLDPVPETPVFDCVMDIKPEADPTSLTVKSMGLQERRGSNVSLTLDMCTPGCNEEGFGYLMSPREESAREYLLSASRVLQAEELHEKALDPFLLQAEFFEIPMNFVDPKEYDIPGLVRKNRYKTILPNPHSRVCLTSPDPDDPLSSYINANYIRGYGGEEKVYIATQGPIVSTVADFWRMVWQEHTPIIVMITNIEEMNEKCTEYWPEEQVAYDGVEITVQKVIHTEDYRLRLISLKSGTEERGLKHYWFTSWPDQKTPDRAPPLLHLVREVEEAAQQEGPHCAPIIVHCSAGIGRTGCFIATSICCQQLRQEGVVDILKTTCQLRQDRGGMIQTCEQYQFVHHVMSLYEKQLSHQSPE
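Test system: STEP tyrosine phosphatase / Reagent: OMFP at 25 µM / Doses: 20 µM, 1% DMSO / Read-out: percent inhibition scaled to no-enzyme and uninhibited-enzyme controls, plate-pattern corrected / Detection: FITC-channel fluorescence of OMFP product / Medium: Bis-Tris buffer pH 6.0, 2.5 mM DTT, 0.005% Tween 20 / Schedule: 20 min at room temperature, dark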
Scp1 inh: Scp-1 (human) phosphatase inhibition; Q9GZU7; Recombinant Scp1, phosphopeptide, malachite green phosphate absorbance; inhibition, % at 20 µM; 0.88% of 340,000 active;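 active means inhibition above about 50% at 20 µM, limit read from the data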;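 further: plate controls were DMSO wells with enzyme for no effect and wells lacking enzyme for full effect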
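Test system: SCP-1 catalytic domain; Buffer or medium: Acidic Tris acetate buffer with magnesium and detergent; Also added: Phosphorylated 17-residue peptide substrate; Compound: single 20 µM dose, 1% DMSO; Schedule: enzyme reaction 45 min at room temperature, colour 5 min, stabilisation 30 min; Signal: Phosphate-binding colour reagent, absorbance read at 630 nm.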
HKDC1 act conf2: HKDC1 (human) activation, single-dose confirmed | inhibition, % at 20 µM | recombinant HKDC1, G6PDH/diaphorase resazurin fluorescence; hits give low values | 14% of 740 active | shares compounds with HKDC1 inh;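 active means inhibition at or below a set negative limit, negative inhibition meaning the enzyme was activated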
Beacon interf DR: counter-screen for DNMT1 inhibitors: spectral interference, dose response; 200 tested, under 10 active; shares compounds with DNMT1 block; IC50, µM; molecular beacon fluorescence; AID 602382; call rule not given here
DNMT1 inh conf: DNMT1 inhibition confirmation, single concentration | inhibition, % at 10 µM | DNMT1 molecular beacon HinP1I cleavage, fluorescence | shares compounds with DNMT1 block | 8% of 2,300 active;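 active means average inhibition of at least 30% in the single-concentration confirmation test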
DNMT1 interf: counter-screen for DNMT1 inhibitors: spectral interference. activation (fluorescence interference), % at 10 µM. shares compounds with DNMT1 block. 1% of 2,300 active. DNMT1 molecular beacon spectral interference counterscreen, fluorescence 485/520;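 active means activation of at least 30% at 10 µM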;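 further: DNMT1 catalytic domain with a HinP1I cleavage step and a FAM/dabcyl DNA beacon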
Starred values were filed as active, the others as inactive; / = no result given.

SMILES	HKDC1 inh	SUMO1-SIM PPI	DNMT1 block	LMPTP inh	STEP inh	Scp1 inh	DNMT1 inh conf	DNMT1 interf	others
CC(=O)NNC(=O)CN1C(=O)CN=C(c2ccccc2)c2cc(Br)ccc21	0	-1	0	-2	-1	-2	/	/
CC(C)OCCCNC(=O)c1c(N)n(CC2CCCO2)c2nc3ccccc3nc12 (centres undefined)	16	40*	85*	13	4	1	1	9
CN(C)[C@@H]1C(=O)C(C(N)=O)=C(O)[C@@]2(O)C(=O)C3=C(O)c4c(O)ccc(Cl)c4[C@@](C)(O)[C@H]3C[C@@H]12	-1	-3	10	5	3	12	/	/
Cc1ccc(N2C(=O)NC(=O)/C(=C\c3cc(C)n(-c4sc5c(c4C#N)CCCC5)c3C)C2=O)cc1	66*	51*	70*	2	3	2	20	-5	HKDC1 act conf2=77;Beacon interf DR=>99
O=C1NC(=O)N(Cc2ccccc2)C(=O)/C1=C/C=C/c1ccco1	12	19	90*	2	1	-11	2	1
CCC(=NCCCN1CCOCC1)c1c(O)n(-c2ccccc2C)c(=O)[nH]c1=O	-2	5	-1	-7	1	1	/	/
CCN1C(=O)C(=C/C=C/c2ccco2)C(=O)N(CC)C1=S	-11	19	101*	6	-6	55*	12	-3
COc1cccc(N2C(=O)/C(=C/c3ccc(C)o3)C(=O)NC2=S)c1	8	20	62*	1	4	39	0	2
COC(=O)C1=C(c2cccc(OCc3ccccc3)c2)C[C@@H]2CC[C@H]1N2C(=O)NCc1ccc(N(C)C)cc1	7	-1	-18	7	3	13	/	/
C=CCSc1nc2c(c(-c3ccsc3)c1C#N)CN(C)CC2	16	-44	52*	23	1	-4	2	3
Cc1cc(/C=C2\C(=O)NC(=O)N(c3cccc(F)c3)C2=O)c(C)n1-c1cc(C(=O)O)cc(C(=O)O)c1	8	26	75*	0	9	39	10	4
O=C1NC(=S)NC(=O)C1=Cc1cccn1-c1ccc(O)cc1	25	11	84*	32	3	56*	65*	-4	Beacon interf DR=>99
CCCNC(=O)c1c(N)n(CC2CCCO2)c2nc3ccccc3nc12 (centres undefined)	17	44*	61*	4	5	7	2	5
CCOC(=O)c1c(-n2c(C)cc(/C=C3/C(=O)NC(=O)N(CC)C3=O)c2C)sc2c1CCCC2	7	13	15	3	1	0	/	/
Oc1ccccc1-[n+]1c(-c2ccccc2)cc(-c2ccccc2)c(O)c1-c1ccccc1	15	9	7	8	17	15	/	/
Cc1cc(C)cc(N2C(=O)NC(=O)/C(=C\c3cccn3-c3ccc(Cl)cc3)C2=O)c1	12	7	17	-1	1	-10	/	/
CN1C(=O)/C(=C/c2cccn2-c2ccc3ccccc3c2)C(=O)NC1=S	22	15	81*	6	6	-4	4	-4
FC(F)(F)c1ccccc1CNCCc1c[nH]c2ccccc12	2	0	4	-2	1	-10	/	/
CC(C)[C@H]1C(=O)O[C@H](C(C)C)C(=O)N(C)[C@@H](C(C)C)C(=O)O[C@H](C(C)C)C(=O)N(C)[C@@H](C(C)C)C(=O)O[C@H](C(C)C)C(=O)N1C	0	3	-12	0	-2	4	/	/
CC(C)CCOC(=O)c1c(N)n(CC2CCCO2)c2nc3ccccc3nc12 (centres undefined)	11	36	33	6	5	3	/	/
O=C(O)C1C2CCC(O2)C1C(=O)Nc1cccc(Br)c1 (centres undefined)	-4	1	79*	0	0	-9	3	4
O=c1[nH]c(O)c(/C=C2\C=Nc3ccc(OCc4ccccc4)cc32)c(=O)[nH]1	-4	4	71*	1	0	-5	8	0
O=c1c2ccccc2nc(N2CCCC2)n1-c1ccc(Cl)cc1	-1	2	1	-2	5	-5	/	/
C#C[C@]1(O)[C@H](O)CC2C3CC[C@H]4C[C@@H](O)CC[C@]4(C)C3CC[C@@]21C (some centres undefined)	/	3	67*	3	-2	/	4	4
O=c1[nH]c(=O)n(Cc2ccco2)c(O)c1C=NCCN1CCNCC1	0	3	0	-2	1	-14	/	/
SMILES	HKDC1 inh	SUMO1-SIM PPI	DNMT1 block	LMPTP inh	STEP inh	Scp1 inh	DNMT1 inh conf	DNMT1 interf	others
CC(C)N1C(=O)/C(=C/C=C/c2ccco2)C(=O)N(Cc2ccco2)C1=O	23	8	109*	5	2	70*	27	0	Beacon interf DR=>99
CCOC(=O)c1c(-n2c(C)cc(C=C3C(=O)NC(=S)NC3=O)c2C)sc2c1CCCC2	59*	28	100*	2	3	9	29	-8	HKDC1 act conf2=61;Beacon interf DR=>99
O=C1NC(=S)N(c2ccccc2)C(=O)/C1=C/c1ccco1	68*	54*	93*	7	40	93*	82*	-11	Beacon interf DR=>99
Cc1cc(/C=C2\C(=O)NC(=O)N(c3cccc(Br)c3)C2=O)c(C)n1C	-4	1	8	0	-3	-14	/	/
CC(C)OP(=O)(O)NC(=O)c1ccccc1	-8	0	0	-1	-1	-9	/	/
COc1ccc(-n2c(/C=C/c3ccc(O)cc3)nc3ccccc3c2=O)cc1	4	-19	-1	3	-2	-2	/	/
CC(C)C1(C)N=C(c2ncccc2C(=O)O)NC1=O (centres undefined)	-3	-2	94*	-2	-1	-11	2	3
Cc1cc(C)cc(N2C(=O)NC(=O)/C(=C\c3cccn3-c3ccccc3)C2=O)c1	3	5	3	-2	1	3	/	/
C/C(=C/CCC(C)[C@H]1CC[C@@]2(C)C3=C(CC[C@]12C)[C@@]1(C)CCC(=O)C(C)(C)[C@@H]1CC3)C(=O)O (some centres undefined)	24	41*	60*	3	0	-8	23	-9	Beacon interf DR=>99
